What was measured:
HEK-293T = assay: Multiplex assay against HEK293T; assay type: toxicity, cell-based; conditions: human;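 as to Population Tubulin-Different-Phenotype (%): share of the cells with healthy nuclei that show this phenotype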
In short: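 Live cells carried four stains from seeding: Hoechst33342, BioTracker Green Microtubule Cytoskeleton Dye, MitoTracker Red and Annexin V Alexa Fluor 680. They were imaged on a CQ1 microscope at 37°C and 5% CO2 after compound addition. Using CellPathfinder machine-learning gating, cells were split into Hoechst high-intensity objects or normal cells, normal cells into healthy, pyknosed or fragmented nuclei, and pyknosed cells into mitotic or apoptotic; tubulin, mitochondrial-mass and membrane-permeability phenotypes are per cents of healthy-nucleus cells.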

Fibroblast = assay: Incucyte cell viability with human fibroblast; assay type: toxicity, cell-based; conditions: 10 µM, compound concentration 10 uM; also: filed as whole numbers so only -1 and 0 and 1 occur
[1] = 12 h, 1 µM, compound concentration 1 uM, replicate 1
[2] = 12 h, 1 µM, compound concentration 1 uM, replicate 2
[3] = 12 h, 10 µM, compound concentration 10 uM, replicate 1
[4] = 12 h, 10 µM, compound concentration 10 uM, replicate 2
[5] = 24 h, 1 µM, compound concentration 1 uM, replicate 1
[6] = 24 h, 1 µM, compound concentration 1 uM, replicate 2
[7] = 24 h, 10 µM, compound concentration 10 uM, replicate 1
[8] = 24 h, 10 µM, compound concentration 10 uM, replicate 2

Compound: CCOC(=O)CCNc1cc(N2CCc3ccccc3CC2)nc(-c2ccccn2)n1
- Population Apoptotic (%) (HEK-293T; [1]): 15%
- Population Fragmented Nuclei (%) (HEK-293T; [1]): 15%
- Population Healthy Nuclei (%) (HEK-293T; [1]): 66%
- Population Hoechst High Intensity Objects (%) (HEK-293T; [1]): 9%
- Population Membrane Permeable-Phenotype (%) (HEK-293T; [1]): 4%
- Population Mitochondria Different-Phenotype (%) (HEK-293T; [1]): 3%
- Population Mitotic Cells (%) (HEK-293T; [1]): 84%
- Population Normal (%) (HEK-293T; [1]): 90%
- Population Pyknosed Nuclei (%) (HEK-293T; [1]): 17%
- Population Tubulin-Different-Phenotype (%) (HEK-293T; [1]): 4%
- Total Cell Count (HEK-293T; [1]): 720
- Population Apoptotic (%) (HEK-293T; [2]): 8%
- Population Fragmented Nuclei (%) (HEK-293T; [2]): 8%
- Population Healthy Nuclei (%) (HEK-293T; [2]): 86%
- Population Hoechst High Intensity Objects (%) (HEK-293T; [2]): 1%
- Population Membrane Permeable-Phenotype (%) (HEK-293T; [2]): 1%
- Population Mitochondria Different-Phenotype (%) (HEK-293T; [2]): 8%
- Population Mitotic Cells (%) (HEK-293T; [2]): 91%
- Population Normal (%) (HEK-293T; [2]): 98%
- Population Pyknosed Nuclei (%) (HEK-293T; [2]): 4%
- Population Tubulin-Different-Phenotype (%) (HEK-293T; [2]): 5%
- Total Cell Count (HEK-293T; [2]): 1753
- Population Apoptotic (%) (HEK-293T; [3]): 22%
- Population Fragmented Nuclei (%) (HEK-293T; [3]): 13%
- Population Healthy Nuclei (%) (HEK-293T; [3]): 54%
- Population Hoechst High Intensity Objects (%) (HEK-293T; [3]): 16%
- Population Membrane Permeable-Phenotype (%) (HEK-293T; [3]): 4%
- Population Mitochondria Different-Phenotype (%) (HEK-293T; [3]): 27%
- Population Mitotic Cells (%) (HEK-293T; [3]): 77%
- Population Normal (%) (HEK-293T; [3]): 83%
- Population Pyknosed Nuclei (%) (HEK-293T; [3]): 32%
- Population Tubulin-Different-Phenotype (%) (HEK-293T; [3]): 31%
- Total Cell Count (HEK-293T; [3]): 622
- Population Apoptotic (%) (HEK-293T; [4]): 26%
- Population Fragmented Nuclei (%) (HEK-293T; [4]): 3%
- Population Healthy Nuclei (%) (HEK-293T; [4]): 87%
- Population Hoechst High Intensity Objects (%) (HEK-293T; [4]): 4%
- Population Membrane Permeable-Phenotype (%) (HEK-293T; [4]): 2%
- Population Mitochondria Different-Phenotype (%) (HEK-293T; [4]): 43%
- Population Mitotic Cells (%) (HEK-293T; [4]): 73%
- Population Normal (%) (HEK-293T; [4]): 95%
- Population Pyknosed Nuclei (%) (HEK-293T; [4]): 8%
- Population Tubulin-Different-Phenotype (%) (HEK-293T; [4]): 56%
- Total Cell Count (HEK-293T; [4]): 1158
- Population Apoptotic (%) (HEK-293T; [5]): 20%
- Population Fragmented Nuclei (%) (HEK-293T; [5]): 12%
- Population Healthy Nuclei (%) (HEK-293T; [5]): 79%
- Population Hoechst High Intensity Objects (%) (HEK-293T; [5]): 4%
- Population Mitochondria Different-Phenotype (%) (HEK-293T; [5]): 2%
- Population Mitotic Cells (%) (HEK-293T; [5]): 79%
- Population Normal (%) (HEK-293T; [5]): 95%
- Population Pyknosed Nuclei (%) (HEK-293T; [5]): 8%
- Population Tubulin-Different-Phenotype (%) (HEK-293T; [5]): 7%
- Total Cell Count (HEK-293T; [5]): 821
- Population Apoptotic (%) (HEK-293T; [6]): 1%
- Population Fragmented Nuclei (%) (HEK-293T; [6]): 23%
- Population Healthy Nuclei (%) (HEK-293T; [6]): 73%
- Population Hoechst High Intensity Objects (%) (HEK-293T; [6]): 2%
- Population Membrane Permeable-Phenotype (%) (HEK-293T; [6]): 5%
- Population Mitochondria Different-Phenotype (%) (HEK-293T; [6]): 1%
- Population Mitotic Cells (%) (HEK-293T; [6]): 98%
- Population Normal (%) (HEK-293T; [6]): 97%
- Population Pyknosed Nuclei (%) (HEK-293T; [6]): 2%
- Population Tubulin-Different-Phenotype (%) (HEK-293T; [6]): 6%
- Total Cell Count (HEK-293T; [6]): 2917
- Population Apoptotic (%) (HEK-293T; [7]): 40%
- Population Fragmented Nuclei (%) (HEK-293T; [7]): 14%
- Population Healthy Nuclei (%) (HEK-293T; [7]): 46%
- Population Hoechst High Intensity Objects (%) (HEK-293T; [7]): 18%
- Population Membrane Permeable-Phenotype (%) (HEK-293T; [7]): 4%
- Population Mitochondria Different-Phenotype (%) (HEK-293T; [7]): 54%
- Population Mitotic Cells (%) (HEK-293T; [7]): 59%
- Population Normal (%) (HEK-293T; [7]): 81%
- Population Pyknosed Nuclei (%) (HEK-293T; [7]): 38%
- Population Tubulin-Different-Phenotype (%) (HEK-293T; [7]): 47%
- Total Cell Count (HEK-293T; [7]): 535
- Population Apoptotic (%) (HEK-293T; [8]): 29%
- Population Fragmented Nuclei (%) (HEK-293T; [8]): 4%
- Population Healthy Nuclei (%) (HEK-293T; [8]): 83%
- Population Hoechst High Intensity Objects (%) (HEK-293T; [8]): 8%
- Population Membrane Permeable-Phenotype (%) (HEK-293T; [8]): 2%
- Population Mitochondria Different-Phenotype (%) (HEK-293T; [8]): 50%
- Population Mitotic Cells (%) (HEK-293T; [8]): 70%
- Population Normal (%) (HEK-293T; [8]): 91%
- Population Pyknosed Nuclei (%) (HEK-293T; [8]): 12%
- Population Tubulin-Different-Phenotype (%) (HEK-293T; [8]): 65%
- Total Cell Count (HEK-293T; [8]): 1034
- Growth Rate (Fibroblast; 0 h, replicate number 2, timepoint 0 hours): 0
- Growth Rate (Fibroblast; 6 h, replicate number 1, timepoint 6 hours): 1
- Growth Rate (Fibroblast; 12 h, replicate number 1, timepoint 12 hours): 1
- Growth Rate (Fibroblast; 18 h, replicate number 1, timepoint 18 hours): 1
- Growth Rate (Fibroblast; 24 h, replicate number 1, timepoint 24 hours): 1
